This is an account of results in ChEMBL document CHEMBL1154614, “Synthesis and evaluation of stable bidentate transition metal complexes of 1-(chloromethyl)-5-hydroxy-3-(5,6,7-trimethoxyindol-2-ylcarbonyl)-2,3-dihydro-1H-pyrrolo[3,2-f]quinoline (seco-6-azaCBI-TMI) as hypoxia selective cytotoxins” (J Med Chem, 2009).

The test system of one data set is CHO-AA8. Kind of data set: Cytotoxicity against hamster AA8 cells after 4 hrs under aerobic conditions. The data set is classed as cell-based. Particulars: Cricetulus griseus, CHO-AA8, 4 h. A digest of the protocol: (§1)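 Attached log-phase cells exposed to compound for 4 h under aerobic conditions; compounds formulated in DMSO, final DMSO <1%. IC50 = concentration giving 50% inhibition of cell proliferation. Mean ± SEM of >2 determinations.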

Data set [1] deals with A549. Put plainly: Hypoxic cytotoxicity ratio, ratio of IC50 for human A549 cells under aerobic condition to IC50 for human A549 cells after 4 hrs under hypoxic condition. The data set is classed as functional. A digest of the protocol: (§2)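 Attached log-phase cells given 4 h compound exposure in parallel under oxic and hypoxic conditions; compounds in DMSO, final DMSO <1%. IC50 for inhibition of cell proliferation. Ratio = aerobic IC50/hypoxic IC50, calculated within each experiment.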

For data set [2], the system named is A549. Kind of data set: Cytotoxicity against human A549 cells after 4 hrs under aerobic conditions. Format: functional, cell-based. Particulars: A549, 4 h. A digest of the protocol:
as §1

Data set [3] has as its system SK-OV-3. Kind of data set: Hypoxic cytotoxicity ratio, ratio of IC50 for human SKOV3 cells under aerobic condition to IC50 for human SKOV3 cells after 4 hrs under hypoxic condition. The data set is classed as functional. Put shortly:
as §2

Another data set has as its system UV4. Put plainly: Cytotoxicity against hamster UV4 cells after 4 hrs under aerobic conditions. The settings on record: Cricetulus griseus, UV4, 4 h. Format: cell-based. Put shortly:
as §1

For data set [4], the system named is SK-OV-3. Kind of data set: Cytotoxicity against human SKOV3 cells after 4 hrs under aerobic conditions. Format: functional, cell-based. Particulars: SK-OV-3, 4 h. Put shortly: as §1
Data set [5] in a line: Solubility in alpha-MEM in presence of FCS. The data set is classed as physicochemical. The settings on record: alpha-MEM with FCS.
Data set [6] can be described thus: Cytotoxicity against mouse EMT6V cells after 4 hrs under aerobic conditions. The data set is classed as functional, cell-based. Put shortly:
as §1

Broadly, the IC50 is the concentration that gives 50% inhibition. What is called solubility is the dissolved amount per volume that the medium holds. On to `CN(C)CCOc1ccc2[nH]c(C(=O)N3CC(CCl)c4c3cc(O)c3ncccc43)cc2c1` (stereo not given), for which the half-maximal inhibitory concentration (IC50) in the data set with CHO-AA8 is 4.4 nM; in the data set on A549 [2], 1.3 nM; in the data set on UV4, 1.7 nM; with SK-OV-3 [4] it was 6.9 nM; in data set [6], 0.74 nM. Besides, the “Ratio IC50” value in the data set with A549 [1] amounted to 1.11; with SK-OV-3 [3] it was 0.56. The solubility in data set [5] came to 32 µM.

`COc1ccc(/C=C/C(=O)N2CC(CCl)c3c2cc(O)c2ncccc32)cc1` (stereo not given): the values for the IC50 with A549 [2] and with SK-OV-3 [4] were 0.09 nM and 0.29 nM, respectively. Besides, in data set [5], the solubility was 40 µM.

For the compound `COc1ccc(/C=C/C(=O)N2CC(CCl)c3c2cc(O)c2ncccc32)cc1O` (stereo not given), the IC50 with A549 [2] came to 0.18 nM; in the data set with SK-OV-3 [4] it was 0.17 nM. Further, the solubility in data set [5] is 110 µM.

For the compound `COc1cc2cc(C(=O)N3C[C@@H](CCl)c4c3cc(O)c3ncccc43)[nH]c2c(OC)c1OC`, the 50% inhibitory concentration (IC50) in the data set on CHO-AA8 is 0.07 nM; in the data set on A549 [2], 0.04 nM; in the data set on UV4 it was 0.04 nM; in the data set with SK-OV-3 [4], 0.11 nM; in data set [6] it was 0.03 nM.

As for `CN(C)CCOc1ccc(/C=C/C(=O)N2CC(CCl)c3c2cc(O)c2ncccc32)cc1` (stereo not given), the IC50 in the data set on CHO-AA8 was determined as 2.6 nM; with A549 [2], 0.92 nM; in the data set with UV4, 0.73 nM; in the data set with SK-OV-3 [4], 1.9 nM; in data set [6], 0.58 nM. The “Ratio IC50” value with A549 [1] stood at 0.86; in the data set on SK-OV-3 [3], 0.65. Also, the solubility in data set [5] was determined as 860 µM.

With `COc1ccc2[nH]c(C(=O)N3CC(CCl)c4c3cc(O)c3ncccc43)cc2c1` (stereo not given), the “Ratio IC50” value in the data set on A549 [1] is reported as 1.51; in the data set with SK-OV-3 [3], 0.91. The half-inhibitory concentration (IC50) is 0.08 nM with A549 [2] and 0.27 nM with SK-OV-3 [4]. Further, the solubility in data set [5] was determined as 110 µM.

Take `COc1cc2cc(C(=O)N3C[C@H](CCl)c4c3cc(O)c3ncccc43)[nH]c2c(OC)c1OC`: the IC50 in the data set on CHO-AA8 was 22 nM; with A549 [2], 8.8 nM; in the data set on UV4, 4.6 nM; with SK-OV-3 [4], 8.5 nM; in data set [6] it was 7.3 nM.

Regarding `COc1cc2cc(C(=O)N3CC(CCl)c4c3cc(O)c3ncccc43)[nH]c2c(OC)c1OC` (racemic), the IC50 in the data set with CHO-AA8 is 0.14 nM; in the data set with A549 [2], 0.06 nM; with UV4, 0.07 nM; with SK-OV-3 [4], 0.26 nM; in data set [6] it was 0.05 nM. The “Ratio IC50” value in the data set with A549 [1] was 0.76; in the data set with SK-OV-3 [3], 0.69. Moreover, the solubility in data set [5] was 30 µM.
